The test system of data set [1] is SARS-CoV-2. Description: SARS-CoV-2 replication in hACE2-HeLa cells. In kind it is cell-based. To be noted: 10 μmol/L.
The target of another data set is SARS-CoV-2 Nsp3^179−1329 (Severe acute respiratory syndrome coronavirus 2, UniProt P0DTD1). Description: Nsp3 DUB activity, Rho-110 cleavage assay. In kind it is biochemical.
Another data set concerns the target Nsp3179-1329 proteins (Severe acute respiratory syndrome coronavirus 2, UniProt P0DTD1). Set-up: species or system SARS-CoV-2. To be noted: incubation with compound, SEC.
A short description of data set [2]: Stability in mouse liver microsomes. In kind it is in vitro ADME. To be noted: compared to 2.
A further data set has as its target USP7 (Homo sapiens, UniProt Q93009). Description: DUB enzymatic assay. In kind it is biochemical. The conditions noted are these: 10 μmol/L.
For another data set, the target named is T1, USP8 (Homo sapiens, UniProt P40818).
T1 sequence (P40818 1-1118): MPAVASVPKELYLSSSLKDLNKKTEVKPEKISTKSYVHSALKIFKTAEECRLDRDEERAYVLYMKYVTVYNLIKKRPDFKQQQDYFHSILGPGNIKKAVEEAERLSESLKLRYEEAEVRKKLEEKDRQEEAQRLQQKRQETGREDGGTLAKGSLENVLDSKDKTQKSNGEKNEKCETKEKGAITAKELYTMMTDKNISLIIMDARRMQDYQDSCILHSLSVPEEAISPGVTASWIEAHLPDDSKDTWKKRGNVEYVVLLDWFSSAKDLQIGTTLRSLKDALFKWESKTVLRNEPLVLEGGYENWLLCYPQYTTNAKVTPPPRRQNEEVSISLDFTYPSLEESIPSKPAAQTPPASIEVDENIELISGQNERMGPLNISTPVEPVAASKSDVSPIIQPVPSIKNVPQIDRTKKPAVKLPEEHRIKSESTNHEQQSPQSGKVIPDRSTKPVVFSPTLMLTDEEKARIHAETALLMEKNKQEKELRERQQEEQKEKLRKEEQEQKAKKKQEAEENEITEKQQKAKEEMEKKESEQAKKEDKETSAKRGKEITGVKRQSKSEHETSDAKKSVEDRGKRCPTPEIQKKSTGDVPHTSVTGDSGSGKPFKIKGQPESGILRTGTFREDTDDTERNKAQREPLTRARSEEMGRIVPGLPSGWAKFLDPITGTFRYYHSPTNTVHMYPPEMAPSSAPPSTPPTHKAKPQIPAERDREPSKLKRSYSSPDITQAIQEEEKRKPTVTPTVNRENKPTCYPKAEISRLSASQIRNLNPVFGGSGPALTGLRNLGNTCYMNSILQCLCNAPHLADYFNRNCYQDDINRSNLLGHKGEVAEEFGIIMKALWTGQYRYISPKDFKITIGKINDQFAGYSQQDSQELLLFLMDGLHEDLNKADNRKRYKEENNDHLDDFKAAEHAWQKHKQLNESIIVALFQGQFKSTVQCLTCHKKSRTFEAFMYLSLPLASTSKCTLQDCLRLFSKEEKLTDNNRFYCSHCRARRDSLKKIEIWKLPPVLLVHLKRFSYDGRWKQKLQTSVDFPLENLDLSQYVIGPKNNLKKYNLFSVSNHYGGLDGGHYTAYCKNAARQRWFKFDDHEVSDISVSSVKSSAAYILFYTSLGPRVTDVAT
The data set is described as follows: DUB enzymatic assay. The conditions noted are these: 10 μmol/L. In kind it is biochemical.

The next data set has as its target USP14 (Homo sapiens, UniProt P54578). Description: DUB enzymatic assay. The format is biochemical. To be noted: 10 μmol/L.
A further data set deals with T2, UCHL1 (Homo sapiens, UniProt P09936).
T2 sequence (P09936 1-223): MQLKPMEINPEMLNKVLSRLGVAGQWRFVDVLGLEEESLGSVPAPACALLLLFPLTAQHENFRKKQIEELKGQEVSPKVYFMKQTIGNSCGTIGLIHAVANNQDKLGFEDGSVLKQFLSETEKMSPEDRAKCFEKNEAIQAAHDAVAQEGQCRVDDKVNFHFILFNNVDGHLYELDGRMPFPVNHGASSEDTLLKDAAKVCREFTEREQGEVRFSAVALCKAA
The data set is described as follows: DUB enzymatic assay. In kind it is biochemical. To be noted: 10 μmol/L.

The target of a further data set is OTULIN (Homo sapiens, UniProt Q96BN8). The data set is described as follows: DUB enzymatic assay. The format is biochemical. To be noted: 10 μmol/L.
The target in a further data set is OTUB1 (Homo sapiens, UniProt Q96FW1). The data set is described as follows: DUB enzymatic assay. In kind it is biochemical. The conditions noted are these: 10 μmol/L.
The subject of a further data set is OC43. In kind it is cell-based, HCoV-OC43. To be noted: Huh7 hepatocytes, 0.1 MOI.
A further data set deals with 229E. In kind it is cell-based, HCoV-229E.
Data set [3] relates to phosphorylation levels of RIPK1 Ser166. The format is cell-based. The conditions noted are these: mouse airway organoids.
The test system of data set [4] is expression levels of ACE2. In kind it is cell-based. The conditions noted are these: mouse airway organoids.
The subject of data set [5] is SARS-CoV-2. In kind it is in vivo, K18-hACE2 transgenic mice. To be noted: ip, BID; for Weight loss in infected mice: five days; for SARS-CoV-2 viral loads in the lungs: Day 6, RT-PCR and IHC.
Data set [6] has as its system panel of over 300 wild-type human kinases. Description: KINOMEscan kinase selectivity profile. The format is binding. The conditions noted are these: 1 μmol/L.
For data set [7], the system named is SARS-CoV-2. In kind it is cell-based. To be noted: 4 μmol/L.
The next data set concerns cytokine secretion. In kind it is cell-based, mouse. The conditions noted are these: single agent.
Data set [8] is described as follows: Pharmacokinetic studies in mice. The format is in vivo, male ICR mice. The method in brief: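 Test compound was formulated in 10% (v/v) dimethylacetamide and 10% (w/v) Solutol HS 15 in normal saline. It was given to male ICR mice by tail-vein iv (1 mpk) or ip (10 mpk). Plasma from centrifuged whole blood was diluted in acetonitrile with internal standard. Brain was taken into PBS/acetonitrile (1:8) with internal standard and homogenised (30 Hz, 10 min). Samples were centrifuged (4 °C, 14,000 rpm, 10 min) and analysed by LC-MS/MS.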

Where two headings read alike, the source gives them in different places.

OTULIN, sequence (Q96BN8 whole entry, species assumed): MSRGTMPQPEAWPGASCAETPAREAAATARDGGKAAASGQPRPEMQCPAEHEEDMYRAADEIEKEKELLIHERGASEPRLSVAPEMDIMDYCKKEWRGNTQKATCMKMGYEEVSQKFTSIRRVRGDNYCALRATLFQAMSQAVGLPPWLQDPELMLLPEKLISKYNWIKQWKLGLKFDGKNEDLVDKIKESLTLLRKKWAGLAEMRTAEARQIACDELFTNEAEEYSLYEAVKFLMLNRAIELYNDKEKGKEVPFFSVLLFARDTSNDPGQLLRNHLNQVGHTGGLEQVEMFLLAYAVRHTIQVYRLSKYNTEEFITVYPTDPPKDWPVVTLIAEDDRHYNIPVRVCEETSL
USP14, sequence (P54578 whole entry, species assumed): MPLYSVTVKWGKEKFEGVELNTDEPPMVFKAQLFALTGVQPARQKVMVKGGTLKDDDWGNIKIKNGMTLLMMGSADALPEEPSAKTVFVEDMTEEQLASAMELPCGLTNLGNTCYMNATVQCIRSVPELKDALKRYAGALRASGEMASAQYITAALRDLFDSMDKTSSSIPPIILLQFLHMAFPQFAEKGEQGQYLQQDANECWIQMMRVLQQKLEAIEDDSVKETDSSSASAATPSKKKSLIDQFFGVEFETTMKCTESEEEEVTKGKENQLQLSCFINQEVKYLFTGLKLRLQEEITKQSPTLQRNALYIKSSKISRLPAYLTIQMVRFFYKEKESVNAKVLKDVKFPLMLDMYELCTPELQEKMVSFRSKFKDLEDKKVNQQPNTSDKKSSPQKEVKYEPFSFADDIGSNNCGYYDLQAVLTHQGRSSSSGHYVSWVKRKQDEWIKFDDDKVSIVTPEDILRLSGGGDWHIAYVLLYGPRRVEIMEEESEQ
USP7, sequence (Q93009 whole entry, species assumed): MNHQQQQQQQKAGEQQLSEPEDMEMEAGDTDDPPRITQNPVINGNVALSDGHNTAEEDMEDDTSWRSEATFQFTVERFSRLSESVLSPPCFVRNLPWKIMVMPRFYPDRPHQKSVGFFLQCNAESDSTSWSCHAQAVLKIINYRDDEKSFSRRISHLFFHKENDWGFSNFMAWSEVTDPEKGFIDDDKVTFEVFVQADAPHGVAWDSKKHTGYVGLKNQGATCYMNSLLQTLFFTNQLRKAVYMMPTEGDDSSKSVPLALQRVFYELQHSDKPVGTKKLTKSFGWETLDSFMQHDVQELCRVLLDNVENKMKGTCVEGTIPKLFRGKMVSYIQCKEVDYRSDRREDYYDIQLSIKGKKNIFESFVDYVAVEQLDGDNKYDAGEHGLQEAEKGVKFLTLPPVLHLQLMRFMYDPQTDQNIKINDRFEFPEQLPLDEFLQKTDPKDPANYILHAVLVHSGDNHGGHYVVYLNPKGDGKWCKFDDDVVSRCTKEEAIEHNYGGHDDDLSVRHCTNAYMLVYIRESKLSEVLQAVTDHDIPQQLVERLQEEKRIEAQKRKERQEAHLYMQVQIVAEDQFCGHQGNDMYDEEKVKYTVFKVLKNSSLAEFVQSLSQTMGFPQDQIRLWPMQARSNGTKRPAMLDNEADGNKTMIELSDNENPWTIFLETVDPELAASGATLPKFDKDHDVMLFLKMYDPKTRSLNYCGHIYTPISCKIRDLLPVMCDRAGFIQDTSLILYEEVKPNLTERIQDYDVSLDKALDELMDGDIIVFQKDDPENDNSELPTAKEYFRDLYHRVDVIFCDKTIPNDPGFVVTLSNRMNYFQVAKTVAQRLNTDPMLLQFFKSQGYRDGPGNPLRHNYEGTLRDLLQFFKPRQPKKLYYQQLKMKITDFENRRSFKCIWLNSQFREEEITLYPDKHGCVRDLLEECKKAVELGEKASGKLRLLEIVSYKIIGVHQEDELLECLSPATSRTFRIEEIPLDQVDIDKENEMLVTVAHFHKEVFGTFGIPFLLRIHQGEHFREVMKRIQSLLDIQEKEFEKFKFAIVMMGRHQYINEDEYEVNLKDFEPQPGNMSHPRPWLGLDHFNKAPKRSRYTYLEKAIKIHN
OTUB1, sequence (Q96FW1 whole entry, species assumed): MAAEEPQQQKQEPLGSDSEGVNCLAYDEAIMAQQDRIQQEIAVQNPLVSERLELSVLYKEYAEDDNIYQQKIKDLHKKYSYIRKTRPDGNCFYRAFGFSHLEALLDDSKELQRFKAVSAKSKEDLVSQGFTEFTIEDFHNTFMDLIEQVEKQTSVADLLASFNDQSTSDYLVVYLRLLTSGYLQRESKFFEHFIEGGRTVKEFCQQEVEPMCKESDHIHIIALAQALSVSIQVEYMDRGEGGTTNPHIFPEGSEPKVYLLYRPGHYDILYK

For the molecule `CN1C(=O)[C@@H](NC(=O)c2nnc(Cc3ccccc3)[nH]2)COc2cccnc21` [DNL758, reference compound], the “Effects against SARS-CoV-2 in ACE2-HeLa cells” value in the data set with SARS-CoV-2 [1] was “neither QY1892 nor DNL758 exhibited detectable effects”.
Usually IC50 stands for the concentration that gives 50% inhibition. Read a high IC50 as a need for much substance. Turning to `C[C@H](c1cccc2ccccc12)N1CCC(C(=O)NCc2cccc(-c3cn(Cc4nnc5c(F)cccn45)nn3)c2)CC1` [SHY1643, (R)-N-(3-(1-((8-Fluoro-[1,2,4]triazolo[4,3-a]pyridin-3-yl)methyl)-1H-1,2,3-triazol-4-yl)benzyl)-1-(1-(naphthalen-1-yl)ethyl)piperidine-4-carboxamide], the IC50 on SARS-CoV-2 Nsp3^179−1329 stood at 28 nM. Further, on Nsp3179-1329 proteins, the “Dimerization of Nsp3 protein” value is given as “could induce dimerization of Nsp3 protein”. In [2], the “Metabolic stability in mouse microsomes” value is given as “markedly improved metabolic stability compared to 2”. Moreover, on USP7, the “Inhibitory effect on USP7” value was “no significant inhibitory effects”. On USP8, the “Inhibitory effect on USP8” value was “no significant inhibitory effects”. Moreover, at USP14, the “Inhibitory effect on USP14” value is recorded as “no significant inhibitory effects”. The “Inhibitory effect on UCHL1” value at UCHL1 is given as “no significant inhibitory effects”. The “Inhibitory effect on OTULIN” value on OTULIN is “no significant inhibitory effects”. On OTUB1, the “Inhibitory effect on OTUB1” value is “no significant inhibitory effects”. Moreover, the “Antiviral activity against OC43” value in the data set on OC43 is “robust antiviral activity”. Besides, the “Antiviral activity against 229E” value in the data set with 229E is recorded as “robust antiviral activity”. The “Phosphorylation levels of RIPK1 Ser166 following viral infection” value in data set [3] is “did not affect”. Besides, the “Expression levels of ACE2” value in data set [4] is on record as “did not affect”. Further, in the data set on SARS-CoV-2 [5] (10 mpk), the “Weight loss in infected mice” value was “significantly slowed the weight loss” and the “SARS-CoV-2 viral loads in the lungs” value is on record as “effectively reduced viral loads in the lungs”.
Consider `[2H]c1c([2H])c([C@]2([2H])CCCN2C(=O)C(C)(C)Oc2ccc3cn[nH]c3c2)c([2H])c([2H])c1C([2H])([2H])[2H]` [QY1892, (S)-2-((1H-Indazol-6-yl)oxy)-2-methyl-1-(2-(4-(methyl-d3)phenyl-2,3,5,6-d4)pyrrolidin-1-yl-2-d)propan-1-one], for which the “Kinase selectivity across the kinome” value in data set [6] is listed as “no significant off-target activity observed across the kinome”. For the same molecule, the “Effects against SARS-CoV-2 in ACE2-HeLa cells” value in the data set on SARS-CoV-2 [1] was “neither QY1892 nor DNL758 exhibited detectable effects”. For the same molecule, the “Viral replication in mouse airway organoids” value with SARS-CoV-2 [7] was “effectively suppressed the viral replication”. Further, the “Phosphorylation levels of RIPK1 Ser166 following viral infection” value in [3] is on record as “significantly reduced”. Also, the “Expression levels of ACE2” value in data set [4] is on record as “significantly reduced”. Further, in the data set with cytokine secretion, the “Cytokine secretion from the organoids upon viral infection” value was “significantly more effective than SHY1643”. For the same molecule, the Brain distribution post-administration entry in [8] is “significant brain distribution”. Also, in the data set on SARS-CoV-2 [5] (5 mpk), the “Weight loss in infected mice” value is given as “significantly slowed the weight loss” and the “SARS-CoV-2 viral loads in the lungs” value is reported as “effectively reduced viral loads in the lungs”.

The values above are taken from PMC12827892 (Acta Pharmaceutica Sinica. B, 2025).
